# Data taken from PMC10450354 (Bioactive Materials, 2023).
# Legend:
# BMDMs = assay: Flow cytometry of M2 markers in BMDMs incubated with IL-4 and UPNs; assay type: cell-based, mouse; conditions: for effect of inhibitor on UPN-induced CD206 expression: flow cytometry, IL-4 and UPN induced macrophages
# Procedure, shortened: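 Bone marrow cells from C57BL/6J mice were red-cell-lysed and grown as BMDMs at 37 °C and 5% CO2 in M-CSF medium (40 ng/ml). Medium was replenished on days 2 and 3 and renewed on day 5. Groups were untreated, IL-4, test nanofibers, and IL-4 plus test nanofibers. STAT6-IN-1 (p-STAT6 inhibitor) was applied with IL-4 plus nanofibers. CD163 and CD206 were quantified by flow cytometry; mean ± SD, n = 3.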
# macrophages [1] = assay: Microscopic observation of macrophage state with UP and UPN; assay type: cell-based, mouse; conditions: 800 μg/ml, 0, 48 and 72 h; Figure S7 A-C
# Procedure, shortened: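 Peptide and nanofiber preparations pre-incubated 6 h. Cells then cultured with them for 0, 48 and 72 h. Cell activity state checked by light microscopy alongside a CCK-8 proliferation read (100 μl per 2 ml medium, 2 h, absorbance 450 nm).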
# macrophages [2] = assay: TEM of macrophage mitochondria; assay type: cell-based, mouse; conditions: Ctrl group nearly 20%, Fig. 2J
# Procedure, shortened: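 Macrophages derived from mouse bone marrow in M-CSF medium (40 ng/ml), refreshed on days 2, 3 and 5, then induced with peptide or nanofibers. Imaged by transmission electron microscopy. Expanded mitochondria scored as a fraction of total mitochondria. Mean ± SD, n = 3.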
# bone defects in mice = assay: Gene transcript sequencing of bone defects in mice treated with UPs; assay type: in vivo, mouse; conditions: mice treated with UPs for 14 days (tail vein injection); Fig. 3A
# BMSCs = assay: Transwell migration of BMSCs in coculture; assay type: cell-based, mouse
# Procedure, shortened: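 BMSCs were obtained from 4-week-old SPF C57BL/6J mouse bone marrow, red-cell-lysed at 4 °C for 10 min, and cultured at 37 °C and 5% CO2. They were then cocultured with macrophages given no treatment, IL-4, or IL-4 plus test nanofibers. BMSC migration was assessed at 0, 24 and 48 h and expressed as percentage of migrating cells; mean ± SD, n = 3.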
# p-STAT6 = p-STAT6 immunofluorescence in M2-type macrophages; assay type: cell-based, mouse; conditions: 24 h; semiquantitative; Ctrl group 1.7%; Fig. 4E
molecule,measurement,setting,value
O=C(Nc1ccccc1)c1cc([N+](=O)[O-])ccc1Cl [GW9662],effect of inhibitor on UPN-induced CD206 expression,BMDMs,inhibited UPN-induced expression of the M2 type macrophage marker CD206
Ser-Glu-Ser-Ser-Glu [UP],active status of macrophages under the microscope,macrophages [1],not significantly toxic
same,percentage of swollen mitochondria,macrophages [2],38%
same,expression of Arg1 and CD163 in bone defects,bone defects in mice,marked increase in the expression of Arg1 and CD163
C/C(=C\C(=O)N[C@H](C(=O)N1CCC[C@H]1C(=O)N(c1ccccc1)c1ccc(I)cc1)C(C)(C)C)c1ccc(OP(=O)(O)O)cc1 [STAT6-IN-1],effect of inhibitor on UPN-induced CD206 expression,BMDMs,inhibited UPN-induced expression of the M2-type macrophage marker CD206
"IL-4: interleukin-4, used to induce M2-type macrophages",percentage of migrating cells at 24 h,"BMSCs; 24 h, control group nearly 2%, Fig. 5I",7.2%
same,number of migrating cells at 48 h,"BMSCs; 48 h, control group 4.8%, Fig. 5J",13.7%
same,p-STAT6 fluorescence intensity,p-STAT6,7.8%
same,expression of CD163,"BMDMs; BMDMs, flow cytometry quantification, n = 3, Ctrl nearly 17.2%, Fig. 3L",50.3%
same,expression of CD206,"BMDMs; BMDMs, flow cytometry quantification, n = 3, Ctrl nearly 18.1%, Fig. 3M",40.9%
